PKD1 inh: inhibitors of human PKD1 kinase; Q15139; inhibition, % (concentration not given with the values); 200,000 tested, 0.056% active; AID 797; PKD1 kinase fluorescence polarization assay
Target sequence (Q15139 whole entry, looked up): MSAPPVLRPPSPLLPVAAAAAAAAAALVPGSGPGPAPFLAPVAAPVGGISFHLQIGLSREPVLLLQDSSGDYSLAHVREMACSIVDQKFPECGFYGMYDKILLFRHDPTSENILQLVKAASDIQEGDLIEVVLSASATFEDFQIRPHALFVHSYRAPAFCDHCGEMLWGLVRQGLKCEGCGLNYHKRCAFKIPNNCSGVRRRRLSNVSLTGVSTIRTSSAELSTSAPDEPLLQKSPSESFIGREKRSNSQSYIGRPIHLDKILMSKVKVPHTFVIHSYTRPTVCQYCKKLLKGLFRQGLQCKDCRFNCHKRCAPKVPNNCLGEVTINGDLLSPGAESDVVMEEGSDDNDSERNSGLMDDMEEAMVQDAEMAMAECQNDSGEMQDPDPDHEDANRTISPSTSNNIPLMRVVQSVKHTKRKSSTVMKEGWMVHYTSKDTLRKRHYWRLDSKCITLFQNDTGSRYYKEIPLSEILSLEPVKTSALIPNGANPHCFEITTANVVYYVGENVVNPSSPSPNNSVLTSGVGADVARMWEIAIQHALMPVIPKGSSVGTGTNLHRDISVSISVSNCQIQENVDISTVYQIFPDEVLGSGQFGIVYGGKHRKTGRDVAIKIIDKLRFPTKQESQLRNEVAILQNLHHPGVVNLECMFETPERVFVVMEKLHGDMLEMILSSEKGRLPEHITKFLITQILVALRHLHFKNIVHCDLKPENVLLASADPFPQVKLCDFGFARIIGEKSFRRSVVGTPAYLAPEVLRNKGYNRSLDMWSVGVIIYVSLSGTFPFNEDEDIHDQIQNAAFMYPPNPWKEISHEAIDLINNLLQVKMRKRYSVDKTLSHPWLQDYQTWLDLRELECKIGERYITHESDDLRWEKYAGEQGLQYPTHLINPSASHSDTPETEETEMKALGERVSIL
Arbovirus anti: blocks arbovirus infection | inhibition, % at 10 µM | 200,000 tested, 0.37% active | arbovirus infection cell-based antiviral screen; in the data active = inhibition above about 30%
Rad51 HR inh: blocks human Rad51 in homologous recombination | Q06609 | hRad51 DNA strand exchange, fluorescence dequenching | inhibition, % at 10 µM | 200,000 tested, 0.085% active | AID 1385;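 active = inhibition above 40% at the single screening dose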
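Test system: preformed human Rad51 ssDNA filaments; also added: Donor/quencher-labelled 47-bp dsDNA substrate; doses: 10 µM final, single point; times: 37 °C 15-min filament assembly, 30-min compound preincubation, 15-min exchange; detection: FRET fluorescence dequenching, excitation 485 nm, emission 520 nm; read-out basis: Fluorescence-based percent inhibition, control- and blank-normalised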
CHOP inh: blocks CHOP induction under ER stress. CHO-K1 CHOP-promoter luciferase, tunicamycin-induced, 15-18 h. 220,000 tested, 3.8% active. inhibition, % at 10 µM;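 active = compounds that reduced the stress-induced luciferase reporter signal by more than about 70% of percent inhibition, limit read from the data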
Lmaj promast: inhibitors of Leishmania major promastigote growth; Leishmania major promastigotes, resazurin fluorescence viability; 200,000 tested, 9% active; inhibition, % at 10 µM; AID 1063;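 also: promastigotes grown with compound for 44 hours at 28 °C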
Wee1 stabilizer: blocks degradation of human Wee1 kinase. HeLa Luc-Wee1K328M stability, luciferase luminescence; 100% = proteasome inhibitor MG132 effect. reporter increase, % at 5 µM. AID 1321. 220,000 tested, 1.2% active;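 active = activation above the mean of all tested compounds plus 3 SD, set per screening run, cut at about 8.8% in these data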;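 also: cells exposed to compound for 20 h before luminescence read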
Large screens that a line does not name were inactive. Compounds with a hit are over-represented: about 12% of the library has one in this group of screens. Rule as the data show it, unless noted: active = inhibition above about 50%; inactive = the rest.

O=C(Nc1cccnc1)c1ccc(Oc2ccccc2)cc1	Lmaj promast 89.7
CC(C)OCCCNC(=O)C1CCN(S(=O)(=O)N2CCCC2)CC1	none
CCOc1ccc(-n2c(C)cc(/C=C3/C(=N)N4C(=NC3=O)SN=C4S(C)(=O)=O)c2C)cc1	Arbovirus anti 42
Cc1nc2ncnn2c(C)c1CCC(=O)N1CCN(c2ccccn2)CC1	none
Cn1ccnc1	none (no result: PKD1 inh, Arbovirus anti, Rad51 HR inh, Lmaj promast, Wee1 stabilizer)
Cc1nc2cc(-c3ccccc3)nn2c(C)c1CCC(=O)N1CCN(c2ccccc2)CC1	Lmaj promast 87
CC(C)C(NC(=O)C12CC3CC(CC(C3)C1)C2)C(=O)N/N=C/C1=C(N2CCOCC2)C(=C\c2cccc([N+](=O)[O-])c2)/CC1 (stereo not drawn)	Lmaj promast 97
CC(C)N1CCN(CC#Cc2ccccc2)CC1CCO (stereo not drawn)	none
CN1CCN(/N=C/c2ccc(N(C)c3ccccc3)cc2)CC1	Lmaj promast 83.1
O=C(CSCc1ccccc1)Nc1ccc(Cl)cn1	none
Oc1c(C=Nc2ccccc2)sc(=S)n1Cc1ccccc1	CHOP inh 80 (no result: Rad51 HR inh)
Cc1cc(C)c2nc(NCCCNC(=S)NCCCN(C)C)c(C#N)cc2c1	Lmaj promast 100.5
O=[N+]([O-])c1cccn2cc(-c3ccc(Br)cc3)nc12	Wee1 stabilizer 9.8 (no result: Rad51 HR inh)
N#C/C(=C\c1ccc(C#N)cc1)C(=O)c1ccccc1	none (no result: PKD1 inh, Arbovirus anti, Rad51 HR inh, Lmaj promast)
Cn1c(=O)[nH]c(=O)c2c1nc(N1CCCCC1)n2CCCSc1nnnn1-c1ccccc1	none
N#CCCn1cc(C(=O)N2CCCCC2)c(-c2cccc([N+](=O)[O-])c2)n1	none (no result: Rad51 HR inh)
O=C(NCCCN1CCOCC1)c1sc2cc([N+](=O)[O-])ccc2c1Cl	Lmaj promast 86
Cc1cccc(-n2ncc3c(NCc4cccs4)ncnc32)c1	Lmaj promast 97
N#Cc1cccc(C#N)c1Oc1ccc(S(=O)(=O)Nc2ccc(Cl)cc2)cc1	none (no result: PKD1 inh, Arbovirus anti, Lmaj promast)
CC1(c2nnc(-c3cccc(Cl)c3)o2)CC(c2ccccc2F)=NO1 (stereo not drawn)	none (no result: PKD1 inh, Arbovirus anti, CHOP inh, Lmaj promast, Wee1 stabilizer)
CCN(CC)C(=O)CSc1nc(N)c2c3c(sc2n1)CC(C)CC3 (stereo not drawn)	Lmaj promast 64.2
O=C(Cn1nc2ccccc2n1)N/N=C/c1ccc(F)cc1	none (no result: PKD1 inh, Arbovirus anti, Lmaj promast)
CCC(C)c1ccccc1NC(=O)COC(=O)CCc1cc(OC)c(OC)c(OC)c1 (stereo not drawn)	Lmaj promast 51.4
CCn1cc(C2=NC(CC(C)C)CO2)c2ccccc21 (stereo not drawn)	none (no result: PKD1 inh, Arbovirus anti, Rad51 HR inh, Lmaj promast)
CCNc1ccccc(C(=O)/C=C/c2ccc3c(c2)OCO3)c1=O	Lmaj promast 63
CC1=C(C(=O)Nc2nc3ccccc3s2)C(c2ccco2)C(C#N)=C(SCC(=O)NC2CCCCC2)N1 (stereo not drawn)	Lmaj promast 73.0
CCN(CC)CC#CC(O)(c1ccccc1)c1ccccc1	none
COc1ccccc1NC(=S)NC(=O)CCCOc1ccc(Cl)cc1Cl	CHOP inh 77.2
O=C1C(CSCc2ccccc2)NC(=S)N1c1ccccc1 (stereo not drawn)	none (no result: PKD1 inh, Arbovirus anti, Rad51 HR inh, Lmaj promast)
C=C1[C@@H](OC(C)=O)CC[C@]2(C)[C@@H]1C[C@@H]1C[C@H](OC(C)=O)C(C)=C([C@@H](OC(C)=O)[C@@H]2OC(C)=O)C1(C)C	none (no result: PKD1 inh, Arbovirus anti, Lmaj promast, Wee1 stabilizer)
CCOC(=O)c1ccc(-n2c(N)c(C(=O)NCC3CCCO3)sc2=S)cc1 (stereo not drawn)	none
O=C(N/N=C\c1c(O)ccc2ccccc12)c1ccc(S(=O)(=O)N2CCCCC2)cc1	Lmaj promast 100
COc1ccc(O)c(CN2CCN(C/C=C/c3ccccc3)CC2)c1	Lmaj promast 85 (no result: Rad51 HR inh)
CCOC(=O)c1ccc(NC(=O)c2nc[nH]c2C(=O)NC2CCN(C(=O)OC(C)(C)C)CC2)cc1	CHOP inh 85 (no result: PKD1 inh, Arbovirus anti, Lmaj promast, Wee1 stabilizer)
Cc1c(Cl)cccc1NC(=S)N1CCC(N(C)CC2CCCO2)CC1 (stereo not drawn)	Lmaj promast 83.5
Cc1cc(NC(=O)CCC(=O)N(CC(=O)NC2CCCC2)c2ccccc2)no1	none
Cc1ccc(C)c(S(=O)(=O)N/N=C/c2ccc(N3CCOCC3)cc2)c1	none (no result: PKD1 inh, Arbovirus anti, Lmaj promast)
CC(=O)c1ccc(OCCCC(=O)Nc2ccc(C)c(S(=O)(=O)N(C)C)c2)cc1	Lmaj promast 61
O=C(CSCc1c(Cl)cccc1Cl)Nc1ccccc1C(=O)N1CCOCC1	Lmaj promast 51.9
CN(C)CCCNC(=O)c1ccc(-c2ccccc2)cc1	Lmaj promast 86
Cn1cc(CCNC(=O)CC2C(=O)NCCN2CC(c2ccccc2)c2ccccc2)cn1 (stereo not drawn)	none (no result: PKD1 inh, Arbovirus anti, Lmaj promast)
NNC(=O)c1cc2ccccc2cc1O	Lmaj promast 64
Cc1nccn1-c1c([N+](=O)[O-])c(=O)n(C)c2ccccc12	none (no result: PKD1 inh, Arbovirus anti, Rad51 HR inh, Lmaj promast)
Cc1cc(C)c(S(=O)(=O)NCCC2CCCN2C)c(C)c1 (stereo not drawn)	Lmaj promast 97
CCCN1CCN(C(c2cc3cc(OCC)ccc3[nH]c2=O)c2nnnn2C2CCCCC2)CC1 (stereo not drawn)	none
Nc1cc(=O)[nH]c(SCC(=O)Nc2cccc(Cl)c2Cl)n1	none
O=[N+]([O-])c1ccccc1/C=N/Nc1nc(N2CCCC2)nc(N2CCCC2)n1	CHOP inh 75
COc1ccc(CN(C(=S)Nc2ccccc2)C2CC(=O)N(c3ccccc3)C2=O)cc1 (stereo not drawn)	none
CN(Cc1ccccc1)c1nc2c(c(=O)[nH]c(=O)n2C)n1CCOc1ccccc1	Lmaj promast 55
CCNC(=S)Nn1cnc2ccccc21	none (no result: PKD1 inh, Arbovirus anti, Lmaj promast)
CCN1/C(=C/c2sc(-c3ccccc3C)c[n+]2C)Sc2ccccc21	CHOP inh 81, Lmaj promast 100
COc1ccccc1NC(=O)NCCN1CCNC1=O	none (no result: PKD1 inh, Arbovirus anti, Lmaj promast)
O=[N+]([O-])c1cccc(COc2ncnc3cc([N+](=O)[O-])ccc23)c1	none (no result: PKD1 inh, Arbovirus anti, Rad51 HR inh, Lmaj promast)
COc1ccccc1C(c1nnnn1Cc1ccccc1)N1CCN(C2CCCC2)CC1 (stereo not drawn)	none
COC(=O)C[C@H]1c2cc(F)ccc2S(=O)(=O)N1Cc1ccccc1	none (no result: PKD1 inh, Arbovirus anti, CHOP inh, Lmaj promast, Wee1 stabilizer)
CN1CCN(C(=O)Nc2ccc3c(c2)N(C)C(=O)c2ccccc2S3)CC1	Lmaj promast 98
O=C(O)/C=C/c1cnc2ccccc2n1	none
CC(C)(C)C(=O)NNC(=O)c1cnccn1	none (no result: PKD1 inh, Arbovirus anti, Lmaj promast)
O=C1/C(=C/c2ccc([N+](=O)[O-])cc2)CCc2ccccc21	none (no result: PKD1 inh, Arbovirus anti, Lmaj promast)
CCC(=O)Nc1cc(=O)[nH]c2nc(-c3ccc(Cl)cc3)nn12	none (no result: PKD1 inh, Arbovirus anti, Lmaj promast)
CCOc1ccc(/C=C/C(=O)c2ccccc2)cc1OC	Lmaj promast 99
O=c1c2cc(NC(=S)NCCCN3CCC(Cc4ccccc4)CC3)ccc2nc2n1CCCCC2	Lmaj promast 99
CCOCC(=O)Nc1ccccc1C(=O)O	none

Compound activity (PubChem BioAssay)
